The results in this text go back to ChEMBL document CHEMBL3102698, “New highly toxic bile acids derived from deoxycholic acid, chenodeoxycholic acid and lithocholic acid” (Bioorg Med Chem, 2014).

The subject of test [1] is Caco-2. Put plainly: Induction of ROS production in human Caco2 cells at 10 uM after 0.5 to 24 hrs by 2',7'-dichlorfluorescein-diacetate staining-based fluorescence assay. The class given is functional, cell-based. Put shortly:
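Caco-2 at 70-80% confluence exposed in serum-free medium for 30 min or 24 h (compounds 10 µM, natural bile acids 100 µM). Medium then replaced with 100 µM 2',7'-dichlorofluorescein diacetate for 30 min at 37 °C, cells washed with PBS, fluorescence read at ex 490/em 530 nm. Signal expressed relative to vehicle and corrected for MTT viability; n = 3.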

Test [2] can be described thus: Cytotoxicity against human HT1080 cells assessed as cell viability after 24 hrs by MTT assay. It is filed as functional, cell-based. Particulars: HT-1080, 24 h. The procedure, abridged:
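Cells grown to 70% confluence (Caco-2 seeded 8 × 10^3/well, HT1080 12 × 10^4/well), serum-starved 1 h, then exposed 24 h serum-free to 0.1-1000 µM (DMSO ≤0.5%). MTT 0.5 mg/mL added for 3 h at 37 °C; formazan dissolved in DMSO, OD read at 540 nm. Viability taken as % of untreated OD. IC50 fitted from eight concentration levels, at least three experiments in triplicate.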
A general note: Tetrazolium dyes change colour on reduction, which living cells bring about.

Test [3] concerns Caco-2. As to the kind of experiment: Cytotoxicity against human Caco2 cells assessed as cell viability at 50 uM after 24 hrs by MTT assay relative to control. It is filed as functional. Conditions: Caco-2, 24 h, read-out: Activity.

The structures appear in SMILES notation. Active and inactive are the calls of the source. The rule behind the calls is not given here.

With `CCCNC(=O)CC[C@@H](C)[C@H]1CC[C@H]2[C@@H]3CC[C@@H]4C[C@@H](N=[N+]=[N-])CC[C@]4(C)[C@H]3C[C@H](O)[C@]12C`, in the test with Caco-2 [1], the result was Active. Further, the IC50 (commonly the point on the concentration scale where inhibition reaches its midpoint) in test [2] was determined as 6.3 µM. Moreover, in the test on Caco-2 [3], the viability at 50 µM stood at 60%.
